High-throughput results deposited in PubChem BioAssay by several laboratories.
KCC2 mod – KCC2 cotransporter modulators, thallium flux, primary screen, cell-based, HEK293 KCC2, FluoZin-2 fluorescence, MLSMR; Solute carrier family 12 member 5 (Homo sapiens), Q9H2X9; KCC2 cells, thallium flux FluoZin-2 fluorescence; B-score of Tl+ flux slope (higher = more flux/activation; lower = inhibition) at 10 µM; hit rate 2.2% among 190,000; AID 1456, 2008;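 active means thallium flux slope and its plate-corrected score both differing from the plate sample mean at a set confidence after two filtering rounds, in either direction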;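 further: slope of fluorescence scaled to starting intensity during 10 to 20 s after thallium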
KCNQ1 block – inhibitors of human KCNQ1 channel, primary screen, cell-based, thallium flux, high-throughput; B-score at 10 µM; hit rate 1.3% among 310,000; AID 2642, 2010; CHO-K1 KCNQ1, FluxOR thallium flux fluorescence; stronger effect = higher value; Potassium voltage-gated channel subfamily KQT member 1 (Homo sapiens), P51787;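 active means compounds whose thallium flux B-score, printed positive for inhibition, exceeds three library SD while starting fluorescence stays within three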;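 further: channel opened by potassium depolarization with thallium stimulus after 20 min compound exposure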
KCNK9 block – KCNK9 potassium channel inhibitors, primary screen, HEK293 cells, thallium flux. Potassium channel subfamily K member 9 (Homo sapiens), Q9NPC2. FluxOR thallium flux fluorescence; stronger effect = lower value. B-score at 10 µM. hit rate 1.2% among 310,000. AID 488922, 2010;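 active means ratio B-score over 3 SD below the library mean, with starting fluorescence within 5 SD of its mean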;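 further: negative B-score means less thallium flux so channel inhibition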
KCNK3 block – human KCNK3 channel inhibitors, primary screen, CHO cells, FluxOR thallium flux, B-score. Potassium channel subfamily K member 3 (Homo sapiens), O14649. FluxOR fluorescence; stronger effect = lower value. B-score at 10 µM. hit rate 0.84% among 340,000. AID 602410, 2012;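 active means B-score under library mean minus 4 SD, starting fluorescence ratio at most library mean plus 5 SD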;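 further: more negative B-score means stronger inhibition of thallium flux through KCNK3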
hERG protect – hERG rescue from dofetilide block, primary screen, cell-based, CHO-hERG, FluxOR thallium flux, dofetilide IC70. dofetilide IC70 present. activation (rescue from dofetilide block), less the hit threshold, % at 10 µM. hit rate 0.51% among 310,000. AID 1511, 2009;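 active means activation above the mean of controls blocked by dofetilide plus 5 SD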;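 further: thallium influx through hERG after potassium depolarization seen as dye fluorescence rise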
KCNQ1 pot – potentiators or activators of KCNQ1 channel, primary screen, cell-based, thallium flux, high-throughput; AID 2648, 2010; CHO-K1 KCNQ1, thallium flux FluxOR fluorescence; stronger effect = higher value; B-score at 10 µM; Potassium voltage-gated channel subfamily KQT member 1 (Homo sapiens), P51787; hit rate 0.35% among 310,000;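 active means fluorescence ratio B-score, a plate-corrected score, at least three library SD, with initial intensity B-score within 5 SD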
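System: Stable KCNQ1 CHO-K1 line | Incubation: 90 min dye loading and 20 min compound exposure, both at room temperature | Measure: Ratio B score | Medium: Assay buffer for compound exposure, DMSO matched across wells | Compound dosing: Single-concentration screen | Probe or stimulus: K+/Tl+ depolarizing stimulus | Measured by: Kinetic FluxOR fluorescence, 10 s baseline plus 110 s post-stimulus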
KCNQ1 block val – KCNQ1 potassium channel inhibitors, confirmation, cell-based, Tl flux, duplicate. shares compounds with KCNQ1 block. KCNQ1 cell line, FluxOR thallium flux fluorescence. inhibition, % at 10 µM. hit rate 93% among 1,600. AID 588353, 2011;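 active means primary screen active, with duplicate mean exceeding buffer control mean plus 3 SD of buffer wells, cut at about 28% in these data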;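 further: 0% = buffer control ratio and 100% = XE991 inhibitor control ratio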
CHO KCNQ1 ctr – thallium flux effects in parental CHO cells, counter-screen for KCNQ1 inhibitor project, cell-based, Tl flux | hit rate 21% among 1,600 | fluorescence ratio (Tl flux) at 10 µM | parental CHO-K1, FluxOR thallium flux fluorescence ratio; stronger effect = lower value; zero means no signal rise above baseline | shares compounds with KCNQ1 block;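 active means mean of duplicate thallium-flux fluorescence ratios in parental host cells more than 5 SD below the buffer control mean, cut at about 0.38 in these data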;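 further: ratio is peak minus minimum fluorescence divided by baseline fluorescence; actives read low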
KCNQ1 APC inh – KCNQ1 channel inhibitors, confirmation, orthogonal assay, cell-based, automated electrophysiology; KCNQ1-CHO cells, automated patch clamp current; hit rate 20% among 490; calls only at 10 µM; shares compounds with KCNQ1 block; AID 624120, 2012;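 active means KCNQ1 current drop exceeding 3 SD of negative control wells, seen in both duplicate runs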;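 further: steady state current during a 2 s step from -80 to +40 mV; negative values mean current inhibition and positive values mean potentiation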
KCNQ2 spec – KCNQ2 channel inhibition, selectivity assay for KCNQ1 inhibitor project, cell-based | hit rate 71% among 1,600 | shares compounds with KCNQ1 block | KCNQ2 cells, FluxOR thallium flux fluorescence | inhibition, % at 10 µM;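 active means mean percent inhibition of the KCNQ2 thallium signal more than 5 SD above the buffer-only control wells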;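 further: KCNQ2 expressed in CHO cells; 0% = buffer control wells and 100% = XE-991 inhibitor control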
Target sequence (O88943 whole entry, looked up): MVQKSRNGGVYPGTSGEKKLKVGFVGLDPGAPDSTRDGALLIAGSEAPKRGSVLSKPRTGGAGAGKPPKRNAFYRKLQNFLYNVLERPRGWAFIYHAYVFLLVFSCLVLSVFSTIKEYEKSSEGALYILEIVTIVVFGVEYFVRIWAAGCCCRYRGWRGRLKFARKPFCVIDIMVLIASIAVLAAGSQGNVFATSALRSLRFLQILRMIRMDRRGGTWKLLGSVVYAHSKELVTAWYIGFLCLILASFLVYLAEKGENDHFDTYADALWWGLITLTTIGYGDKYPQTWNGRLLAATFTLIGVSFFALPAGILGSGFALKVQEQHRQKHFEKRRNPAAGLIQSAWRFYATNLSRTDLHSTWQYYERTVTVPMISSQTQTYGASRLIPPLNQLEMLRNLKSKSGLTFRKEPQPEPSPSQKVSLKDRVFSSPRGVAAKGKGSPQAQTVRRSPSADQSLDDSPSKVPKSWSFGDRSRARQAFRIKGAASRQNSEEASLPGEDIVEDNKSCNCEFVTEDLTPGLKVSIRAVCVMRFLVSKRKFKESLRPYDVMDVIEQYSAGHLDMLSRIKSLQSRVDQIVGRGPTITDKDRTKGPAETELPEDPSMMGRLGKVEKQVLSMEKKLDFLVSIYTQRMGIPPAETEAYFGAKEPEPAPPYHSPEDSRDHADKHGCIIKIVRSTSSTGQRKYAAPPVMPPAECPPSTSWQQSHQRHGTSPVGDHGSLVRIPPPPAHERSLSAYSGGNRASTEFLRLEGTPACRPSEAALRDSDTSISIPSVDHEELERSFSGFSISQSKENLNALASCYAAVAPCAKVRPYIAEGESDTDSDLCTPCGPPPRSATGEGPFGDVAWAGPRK
KCNQ1-KCNE1 inh – KCNQ1/KCNE1 channel inhibition, selectivity assay for KCNQ1 inhibitor project, CHO-K1 cells, thallium flux, FluxOR. shares compounds with KCNQ1 block. FluxOR thallium flux fluorescence. inhibition, % at 10 µM. hit rate 77% among 1,600. AID 652147, 2013;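 active means mean percent inhibition of duplicate wells above the buffer-only control mean plus 3 SD of those controls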;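 further: 0% = buffer only wells and 100% = XE-991 inhibitor control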
KCNK9 block conf – KCNK9 potassium channel inhibitors, confirmation, HEK293 cells, thallium flux, duplicate; shares compounds with KCNK9 block; FluxOR thallium flux fluorescence; inhibition, % at 10 µM; hit rate 43% among 4,900; AID 492992, 2010;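 active means thallium signal inhibited by more than 5 SD of the compound-free buffer control wells, on both duplicate plates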;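 further: 0% = assay buffer control wells without compound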
Kir2-1 spec – mouse Kir2.1 channel inhibition, confirmation, selectivity assay for KCNK9 modulator project, cell-based, HEK293, thallium flux. inhibition, % at 10 µM. Kir2.1 cells, FluxOR thallium flux fluorescence. shares compounds with KCNK9 block. hit rate 4% among 4,900;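 active means thallium signal drop more than 5 SD beyond the mean of the no-compound control wells, seen in both duplicate plates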;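 further: signal is fluorescence rise after thallium addition divided by baseline fluorescence; plate controls were assay buffer only for no effect and full block by chlorpromazine control for full effect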
KCNK9 uninduced – thallium flux in non-induced HEK293 cells, confirmation, counter-screen for KCNK9 inhibitor project, cell-based, second counter screen, non-induced KCNK9-HEK293. AID 492997, 2010. inhibition, % at 10 µM. shares compounds with KCNK9 block. hit rate 40% among 4,900. FluxOR thallium flux;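 active means thallium signal drop beyond 5 SD of the untreated control mean, on both duplicate plates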;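 further: plate controls were buffer only IC0 wells for no effect and SID17386958 at its maximal inhibitory level for full effect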
KCNK3 confirm – retest of human KCNK3 channel inhibitors, confirmation, CHO cells, FluxOR thallium flux, triplicate. shares compounds with KCNK3 block. FluxOR fluorescence; 0% buffer, 100% carvedilol maximal block. ratio percent of control, % at 10 µM. hit rate 99% among 2,400. AID 651638, 2012;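 active means ratio percent of control, averaged over triplicates, above buffer control mean plus 5 SD, cut at about 64% in these data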;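 further: ratio is the fluorescence rise from min to max over baseline after thallium stimulus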
KCNK3 uninduced – thallium flux inhibition in non-induced cells, primary screen, counter-screen for KCNK3 inhibitor project, cell-based, non-induced KCNK3 line, FluxOR thallium, triplicate; non-induced KCNK3 parental cells; stronger effect = lower value; AID 651747, 2012; shares compounds with KCNK3 block; hit rate 40% among 2,400; thallium flux ratio (lower = more inhibition) at 10 µM;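 active means thallium flux ratio, averaged over three wells, more than 5 SD below the buffer control mean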;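 further: host cells are CHO cells without KCNK3 induction; ratio is peak minus trough fluorescence over baseline then normalized to buffer controls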
Active calls of the source: *. Only some compounds are listed: those with a hit (about 4.1% of all), similar ones and a draw of the others.

CC(=O)OC1CCC2C3CCC4=CC(=O)CCC4(C)C3CCC2(C)[C@]1(C)O (stereo partly drawn) was read as KCNQ1 block inactive, KCNK9 block inactive, KCNK3 block inactive, hERG protect -3 and KCNQ1 pot inactive.
`Cc1cccc(C)c1NC(=O)COC(=O)[C@@H]1CCCN1C(=O)c1cccs1` gave KCNK3 block inactive.
Screening COc1ccc(NC(=O)c2sc3nc(C)nc(N4CCN(c5ccccn5)CC4)c3c2C)cc1Cl returned KCNQ1 block 9*, KCNK9 block inactive, KCNK3 block -12*, hERG protect -13, KCNQ1 pot inactive, KCNQ1 block val 98*, CHO KCNQ1 ctr 0.44, KCNQ1 APC inh inactive, KCNQ2 spec 88%*, KCNQ1-KCNE1 inh 105%*, KCNK3 confirm 118* and KCNK3 uninduced 0.15*.
Screening CC(C)Cc1ccc(C(C)C(=O)Nc2ncccn2)cc1 (stereo not drawn) returned KCC2 mod -1.8, KCNQ1 block inactive, KCNK9 block inactive, KCNK3 block inactive, hERG protect -5 and KCNQ1 pot inactive.
For CC(C)CNC(=S)N1CCN(c2nc(-c3ccc(Cl)cc3)cs2)CC1 the results were KCNQ1 block 11*, KCNK9 block inactive, KCNK3 block -9.8*, hERG protect -7, KCNQ1 pot inactive, KCNQ1 block val 159*, CHO KCNQ1 ctr 0.41, KCNQ1 APC inh inactive, KCNQ2 spec 128%*, KCNQ1-KCNE1 inh 142%*, KCNK3 confirm 140* and KCNK3 uninduced 0.12*.
Screening COc1ccc(C(=O)NCc2c(C)nn(Cc3ccccc3)c2C)cc1S(=O)(=O)N1CCOCC1 returned KCNK3 block inactive.
Screening Cc1cccc(-c2cc(C(=O)Nc3cccnc3)c3ccccc3n2)c1 returned KCNQ1 block 9*, KCNK9 block inactive, KCNK3 block -8.9*, hERG protect -21, KCNQ1 pot inactive, KCNQ1 block val 124*, CHO KCNQ1 ctr 0.37*, KCNQ2 spec 136%*, KCNQ1-KCNE1 inh 159%*, KCNK3 confirm 125* and KCNK3 uninduced 0.1*.
`Cc1ccc(NS(=O)(=O)c2ccc3c(c2)C(=O)c2ccccc2C3=O)c(C)c1` gave KCC2 mod 0.0051 and KCNK3 block inactive.
Screening CCc1ccc(CN(C)C(=O)c2cc(COc3cccc4cnccc34)on2)cc1 returned KCNQ1 block 11*, KCNK9 block -10*, KCNK3 block -14*, hERG protect -14, KCNQ1 pot inactive, KCNQ1 block val 160*, CHO KCNQ1 ctr 0.33*, KCNQ2 spec 132%*, KCNQ1-KCNE1 inh active, KCNK9 block conf inactive, Kir2-1 spec inactive, KCNK9 uninduced inactive, KCNK3 confirm 127* and KCNK3 uninduced 0.15*.
Screening COc1ccc(C)cc1N(C(=O)c1ccco1)C(C(=O)NC1CCCC1)c1cc(OC)c(OC)c(OC)c1 (stereo not drawn) returned KCNQ1 block inactive, KCNK9 block inactive, KCNK3 block inactive, hERG protect -11 and KCNQ1 pot inactive.
Screening Cc1ccccc1C(=O)Oc1cccc(Nc2ncnc3ccccc23)c1 returned KCC2 mod -1.9, KCNQ1 block 11*, KCNK9 block -7.2*, KCNK3 block -8.8*, hERG protect -32, KCNQ1 pot inactive, KCNQ1 block val 152*, CHO KCNQ1 ctr 0.29*, KCNQ2 spec 121%*, KCNQ1-KCNE1 inh active, KCNK3 confirm 132* and KCNK3 uninduced 0.15*.
`Cc1ccc(S(=O)(=O)NNC(=O)CCC(=O)Nc2ccccc2Cl)cc1` gave KCNQ1 block inactive, KCNK9 block inactive, KCNK3 block inactive, hERG protect -11 and KCNQ1 pot inactive.
